Scp1 inh: blocks human Scp-1 phosphatase activity; Recombinant Scp1, phosphopeptide, malachite green phosphate absorbance; inhibition, % at 20 µM; 340,000 tested, 0.88% active;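 active means inhibition above about 50% at 20 µM, limit read from the data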;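 further: plate controls were DMSO wells with enzyme for no effect and wells lacking enzyme for full effect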
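Times: enzyme reaction 45 min at room temperature, colour 5 min, stabilisation 30 min. Material: SCP-1 catalytic fragment, aa 76-261. Medium: Acidic Tris acetate buffer with magnesium and detergent. Signal: colorimetric free-phosphate detection, absorbance 630 nm. Read-out basis: % inhibition of SCP-1 phosphate liberation. Reagent: Phosphorylated 17-residue peptide substrate.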
STEP block: STEP (human) phosphatase inhibition. recombinant STEP, OMFP fluorogenic substrate, fluorescence. inhibition, % at 20 µM. 360,000 tested, 0.25% active;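 active means inhibition at 20 µM, scaled per plate between control wells, above about 37%, limit read from the data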;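 further: 0% = DMSO with enzyme and substrate and 100% = substrate only without enzyme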
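material = STEP tyrosine phosphatase | reagent = fluorogenic phosphatase substrate OMFP at 25 µM final | doses = single compound dose of 20 µM, 1% DMSO final | schedule = 20 min reaction, room temperature, in the dark | measured by = fluorescence, 480/540 nm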
DNMT1 inh: inhibitors of human DNMT1 | inhibition (reported as % activation of signal), % at 10 µM | DNMT1 molecular beacon, Hinp1I cleavage, fluorescence | 360,000 tested, 0.83% active | P26358; in the data active means inhibition above about 50%
GRK2 aptamer HTS: inhibitors of human GRK2 displacing RNA aptamer | bead flow cytometry, FAM-aptamer displacement from GRK2 | inhibition of aptamer binding, % at 10 µM | 330,000 tested, 0.59% active;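 active means inhibition of aptamer binding above 40%, roughly 3 SD of noise, on plates passing a quality check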;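 further: median bead fluorescence of bound FAM aptamer so fluorescent compounds give negative values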
SUMO1-SIM PPI: alters human SUMO1 binding to SIM partners. SUMO1 binding to a labelled peptide, TR-FRET, 1 h. AID 602429. P63165. 360,000 tested, 0.33% active. inhibition, % at 20 µM; in the data active means inhibition above about 37%
LMPTP block: LMPTP (human) inhibition; P24666; AID 651560; recombinant LMPTP-A, OMFP fluorogenic substrate, fluorescence intensity; 360,000 tested, 0.22% active; inhibition, % at 20 µM;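 active means compounds that cut the enzyme signal by at least half of the control window in the single-dose screen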;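 further: plate controls were DMSO wells with enzyme plus substrate for no effect and substrate without enzyme for full effect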
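Test system: LMPTP-A, protein tyrosine phosphatase of low molecular weight; Input: 0.625 nM enzyme; Incubation: 50 min dark incubation at room temperature; Signal: endpoint fluorescence intensity from OMFP dephosphorylation; Read-out basis: % inhibition versus control wells.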
Scp-1 conf: confirmation of human Scp-1 phosphatase inhibitors. 2,500 tested, 61% active. inhibition, % at 20 µM. recombinant SCP-1 catalytic domain, phosphate release, malachite green absorbance. shares compounds with Scp1 inh. AID 540281;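 further: plate controls were DMSO with enzyme for no effect and buffer wells lacking enzyme for full effect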
MG interference: interferes with malachite green readout, flagging false Scp-1 hits; 2,500 tested, under 10 active; apparent inhibition (interference), % at 20 µM; AID 540313; shares compounds with Scp1 inh; Colorimetric interference counterscreen, malachite green absorbance 630 nm;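 further: compounds added after enzyme reaction finished so only phosphate colour detection is probed; plate controls were DMSO wells with completed Scp-1 reaction for no effect and substrate wells lacking enzyme for full effect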
Scp-1 Tm shift: Scp-1 (human) binding by thermal shift; shares compounds with Scp1 inh; Recombinant SCP1, Sypro Orange thermal shift Tm; thermal shift relative to vanadate control, % at 40 µM; 1,500 tested, 25% active; AID 540329;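 active means substances whose mean melting-temperature shift, as a percentage of the reference inhibitor's shift, reaches about 5.3%, limit read from the data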;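 further: 0% = Tm of DMSO wells and 100% = Tm with sodium orthovanadate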
* hit, by the source's call; x = no result given. Sampled rows, rich in hits. Any-hit rate of the full collection: about 2.2%.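 How the source made its calls, unless noted: active means inhibition of at least 30% at 20 µM; inactive means the rest.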

SMILES	Scp1 inh	STEP block	DNMT1 inh	GRK2 aptamer HTS	SUMO1-SIM PPI	LMPTP block	Scp-1 conf	MG interference	others
CN(C)c1cccc(C(=O)N/N=C/c2ccccc2F)c1	6	2	-1	0	-2	-1	x	x
CC(C)c1cccc(-c2ccc3c(c2)S(=O)(=O)c2cccc(C(=O)NCc4ccco4)c2C3=O)c1	68*	2	49	4	3	2	49*	0	Scp-1 Tm shift=11*
O=C(Cn1ccc(NC(=O)OCc2ccccc2)nc1=O)NCc1ccc2c(c1)OCO2	3	1	10	0	-1	-2	-8	-13
COC(=O)[C@@]12C[C@@H](CC(=O)N3CCC(c4ccccc4)CC3)C(=O)N(Cc3ccco3)C1=CCC(C)(C)C2	x	x	x	x	-6	0	x	x
COc1ccc(NS(=O)(=O)c2cccc(C(=O)NN=Cc3ccc(OC)c(O)c3)c2)cc1	0	-3	-10	0	-4	0	x	x
CC(C)(C)OC(=O)CC1(C#N)c2ccccc2C(Br)=CN1C(=O)c1ccccc1 (stereo not drawn)	-9	0	-3	0	1	0	x	x
COc1ccc(NC(=O)CSc2nc(-c3ccco3)nc3cc(=O)[nH]n23)cc1Cl	53*	14	6	0	5	9	25	-20
O=C(CCc1nc2ccccc2c(=O)[nH]1)NNC(=O)c1cccc(Cl)c1	62*	1	3	4	10	0	-13	-20
CN1CCN(C2CN(Cc3cn(Cc4ccccc4)nn3)S(=O)(=O)C2)CC1 (stereo not drawn)	x	x	x	x	-2	-3	x	x
O=C(CN1C(=O)/C(=C2/SC(=S)N(CCS(=O)(=O)O)C2=O)c2ccccc21)Nc1cccc(Br)c1	82*	87*	9	1	1	2	81*	-14	Scp-1 Tm shift=16*
CC1(C(=O)NS(=O)(=O)c2ccc(C#N)cc2)CCN1C(=O)c1cccc2ccccc12 (stereo not drawn)	x	1	2	x	4	-3	x	x
Cc1cc(=O)oc2cc(OCC(=O)N3c4ccccc4NC(=O)C3(C)C)ccc12	62*	-2	24	5	3	6	42*	-22	Scp-1 Tm shift=-12
CC(=NO)C1(C)CC=CCC1CO (stereo not drawn)	x	-3	-3	x	-3	-2	x	x
Cc1ccccc1N=C1NC(=O)/C(=C/c2cccn2-c2cccc(C(=O)O)c2)S1	66*	x	x	x	x	x	65*	-7	Scp-1 Tm shift=4
O=C(Nc1ccc2c(c1)OCCO2)C(C1CC1)n1c(=O)c(-c2cc3ccccc3[nH]2)nc2ccccc21 (stereo not drawn)	x	x	x	x	0	5	x	x
O=C(NC1CCCCC1)c1cccc(NC(=O)c2ccccc2Cl)c1	x	1	-2	x	-4	-1	x	x
O=C(CCc1ccccc1)NNC(=O)Nc1ccccc1	-9	0	-1	0	1	0	x	x
CC1C(=O)N(Cc2cn(CCC3OCCCO3)nn2)CCS(=O)(=O)N1Cc1ccc(-c2ccc(Cl)c(Cl)c2)cc1 (stereo not drawn)	x	0	-13	x	5	6	x	x
O=C(NCC1CCOCC1)c1ccc(-c2ccc(F)c(F)c2)c2ccoc12	x	0	-4	x	3	-1	x	x
CC(/C=C/c1ccccc1F)=N\NC(=O)c1ccc(Cl)cc1	52*	-2	1	2	0	0	-14	-14
CC(=O)N(CCc1ccccc1)c1ccc2c(c1)C1CC2CCN1C(=O)OCc1ccccc1 (stereo not drawn)	x	-3	-16	x	7	2	x	x
c1ccc2nc(N3CCCC3)c(N3CCCC3)nc2c1	-9	2	-3	2	-6	2	x	x
N#Cc1c([N+](=O)[O-])cc([N+](=O)[O-])cc1S(=O)(=O)Cc1ccccc1	-6	6	0	2	-23	0	x	x
C=CC[N+](C)(C)CCCNC(=O)/C=N/O	56*	0	-24	0	-7	-9	-7	-9
CC(C)n1c(SCC(=O)Nc2nncs2)nnc1-c1ccco1	94*	x	x	23	x	x	77*	0	Scp-1 Tm shift=-2
SMILES	Scp1 inh	STEP block	DNMT1 inh	GRK2 aptamer HTS	SUMO1-SIM PPI	LMPTP block	Scp-1 conf	MG interference	others
CCOc1ccc(S(=O)(=O)N2CCC(C(=O)Nc3ccccc3N3CCCC3)CC2)cc1	x	1	-2	x	-1	-1	x	x
O=C(Cc1nnc(NC(=O)c2ccccc2)s1)N/N=C/c1ccc(O)cc1	62*	26	-8	0	-13	9	49*	-8	Scp-1 Tm shift=5
CC(C)NC(=O)N(C)C[C@H]1Oc2ccc(NS(=O)(=O)c3cn(C)cn3)cc2C(=O)N([C@H](C)CO)C[C@@H]1C	82*	-5	10	0	6	-2	6	-9
COc1ccc(C(=O)O/N=C2\C(=O)N(C)c3ccccc32)cc1	52*	0	3	2	-21	-2	-15	-18
C/C=C/COC(=O)c1[nH]c2c(c1C)C(=O)CC(c1ccc(N(C)C)cc1)C2 (stereo not drawn)	0	-1	1	0	4	4	x	x
Cc1ccc(NC(=O)CCS(=O)(=O)c2cccc3nonc23)cc1	-1	-1	-1	1	-32	0	x	x
O=C(CN1C(=O)c2ccccc2C1=O)C(O)CN1C(=O)c2ccccc2C1=O (stereo not drawn)	x	-1	-4	x	-11	-1	x	x
CCc1nc(SCC(=O)O)c(C#N)c2c1CCCC2	-8	2	6	0	6	0	x	x
O=C(COC(=O)CNC(=O)C1CCCCC1)Nc1ccccc1	-1	2	2	0	-2	-3	x	x
Cc1cccc(-n2nc3c(c2NC(=O)c2ccco2)CS(=O)(=O)C3)c1C	-9	-5	1	3	4	1	x	x
C[C@H](CO)N1C[C@H](C)[C@@H](CN(C)S(=O)(=O)c2ccc(-n3cccn3)cc2)OCc2cnnn2CCCC1=O	x	1	3	x	1	-1	x	x
Cc1ccc(NC(=O)CCCCCN2C(=O)[C@@H]3Cc4ccccc4CN3C2=O)cc1	-9	0	-2	0	-1	1	x	x
CC1CCc2sc(C(=O)N/N=C/c3ccc([N+](=O)[O-])cc3)cc2C1 (stereo not drawn)	72*	30	25	0	-2	36	69*	-14	Scp-1 Tm shift=4
COc1cc2sc3ccc(C#Cc4ccccn4)cc3c(=O)c2cc1OC	50*	10	-33	26	32	42	5	-15
